# PostGolgi ctrl = growth inhibition of yeast control strain, primary screen, counter-screen for post-Golgi transport modulator project; inhibition, % at 10 µM; 98,000 compounds, 5% hits; efflux-deficient yeast background strain, growth absorbance A615, 16 h; AID 738, 2007
# HePTP inh = inhibitors of human HePTP phosphatase, primary screen, biochemical, absorbance, leukemia target; 110,000 compounds, 0.64% hits; inhibition, % at 20 µM; Tyrosine-protein phosphatase non-receptor type 7 (Homo sapiens), P35236; recombinant HePTP phosphatase activity, OD absorbance; in the data active = inhibition above about 50%;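 also: plate controls were vehicle for no effect and reference inhibitor for full effect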
# PostGolgi yeast = phenotypic screen on post-Golgi transport, primary screen; post-Golgi transport phenotypic cell assay; inhibition, % at 10 µM; 98,000 compounds, 0.9% hits;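 also: yeast cells grown in 1536-well plates; yeast grown about 18 h at 30C before absorbance read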
# Ecoli tolC = growth inhibitors of E. coli tolC mutant, primary screen, strain BW25113 ΔtolC::kan, 384-well; OD615; growth inhibition, % at 10 µM (by protocol); 65,000 compounds, 2.2% hits; AID 573, 2007;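 active = growth inhibition at or above a cutoff equal to the mean over every tested compound plus 3 SD, cut at about 60% in these data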;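 also: growth measured after 20 h incubation at 37 °C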
#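 Test system: tolC-deleted E. coli BW25113 | Medium: LB with kanamycin 50 µg/mL | Compound dosing: Single concentration, 10 µM final per compound | Schedule: 37 °C, 20 h exposure | Measured by: OD at 615 nm | Evaluation: Percent growth inhibition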
# Ecoli WT expand = growth inhibitors of wild-type E. coli, primary screen, strain BW25113, expanded library, OD600; 98,000 compounds, 0.15% hits; growth inhibition, % at 100 µM; OD600 absorbance;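 active = growth inhibition above about 50% at one test dose, limit read from the data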;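 also: growth measured after 20 h incubation at 37 °C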
# PLAP act = PLAP enzyme activators, biochemical, luminescence, HTS | activation fold at 20 µM | purified PLAP enzyme, luminescent substrate read-out; stronger effect = higher value | 96,000 compounds, 1.2% hits; in the data active = activation fold above about 2
# Target sequence (P05187 whole entry, looked up): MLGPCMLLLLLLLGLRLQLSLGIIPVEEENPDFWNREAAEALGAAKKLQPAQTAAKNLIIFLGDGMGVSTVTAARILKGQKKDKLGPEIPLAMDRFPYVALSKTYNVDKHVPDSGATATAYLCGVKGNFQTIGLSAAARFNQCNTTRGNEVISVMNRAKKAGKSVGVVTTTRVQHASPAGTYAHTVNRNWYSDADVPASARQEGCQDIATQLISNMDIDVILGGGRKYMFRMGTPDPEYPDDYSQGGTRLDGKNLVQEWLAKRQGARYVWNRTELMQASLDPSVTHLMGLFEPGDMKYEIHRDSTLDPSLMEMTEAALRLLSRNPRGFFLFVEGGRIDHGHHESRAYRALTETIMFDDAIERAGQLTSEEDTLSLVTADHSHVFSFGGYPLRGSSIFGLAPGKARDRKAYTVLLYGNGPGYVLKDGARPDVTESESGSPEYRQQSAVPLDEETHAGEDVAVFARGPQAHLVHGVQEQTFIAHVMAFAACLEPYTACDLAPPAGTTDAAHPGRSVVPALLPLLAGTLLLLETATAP
# Starred values were filed as active, the others as inactive; x = no result given. Most compounds without a hit are left out; they make up all but 5.4% or so of the library. Rule as the data show it, unless noted: active = inhibition above about 30%; inactive = the rest.
SMILES,PostGolgi ctrl,HePTP inh,PostGolgi yeast,Ecoli tolC,Ecoli WT expand,PLAP act
Cc1cc(=O)n2/c(=C\c3ccc(Br)cc3)c(=O)[nH]c2n1,x,1,x,x,x,x
O=C(NC1CCCCC1)N1CCN(Cc2ccccc2)CC1,x,9,x,x,x,x
Cc1ccc(C(C(=O)NC2CCCCC2)N(Cc2ccco2)C(=O)C2COc3ccccc3O2)o1 (stereo not given),16,x,5,x,-4,1.2
CC1=C(C(=O)OC(C)C)C(c2cc(Br)ccc2F)CC(=O)N1 (stereo not given),x,0,x,x,x,x
Fc1ccccc1CSc1nnc(-c2cnccn2)n1Cc1ccco1,17,5,6,21,-8,x
Cc1sc(NC(=O)c2ccco2)nc1-c1ccc2c(c1)CC(C)N2C(=O)C1CC1 (stereo not given),33*,7,3,26,-10,1.4
O=C(/C=C/c1cccc(C(F)(F)F)c1)Nc1cccc([N+](=O)[O-])c1,x,9,x,x,x,x
Cc1cc([N+](=O)[O-])ccc1NC(=S)NC(=O)c1ccc(Cl)cc1,x,4,x,x,x,x
CCOC(=O)c1sc2c(c1C)C(c1cccs1)C1=C(CCCC1=O)N2 (stereo not given),18,0,7,80*,-7,1
Cc1ccc(-c2noc(CCCN3C(=O)c4ccccc4C3=O)n2)cc1,31*,x,9,x,-1,1
Cc1ccccc1-n1nc(C)c2cc(C(=O)N3CCN(S(=O)(=O)c4ccc(F)cc4)CC3)sc21,19,11,37*,8,-2,1.5
c1ccc(CCN2CCN(c3ncnc4c3cnn4-c3ccccc3)CC2)cc1,12,12,-3,66*,-23,1.4
Cc1ccc(C(=O)NNC(=O)C2CCN(Cc3ccccc3)CC2)cc1,-5,x,-5,x,7,2.1*
O=C(CSc1nc2ccccc2[nH]1)N/N=C/c1c(F)cccc1Cl,x,0,x,x,x,x
CCOC(=O)C(C)Sc1nnc(Cc2cc(=O)[nH]c(=O)[nH]2)n1-c1cccc(OC)c1 (stereo not given),32*,3,2,-9,7,1.3
COc1ccc(NC(=O)C2CC(O)CN2C(=O)OCc2ccccc2)cc1 (stereo not given),x,0,x,x,x,x
CC1CC(C)CN(C(=O)CSCC(=O)Nc2nc(-c3cccs3)cs2)C1 (stereo not given),72*,0,5,31,-2,1.3
Nc1nc(SCC(=O)Nc2ccc(Br)cc2F)n[nH]1,-2,11,13,-3,14,2*
CCOc1ccc(NC(=S)Nc2cc(-c3ccccc3)[nH]n2)cc1,5,x,8,x,0,1.1
Cc1cnc(NC(=O)c2ccc(Cl)cc2Cl)s1,x,-3,x,x,x,x
COc1cc(/C=N/NC(N)=S)ccc1OC(=O)c1ccc(C)cc1,52*,x,0,x,-2,1.1
O=C(O)CCCCCN1C(=O)C(=O)/C(=C(/O)c2ccc(Cl)cc2)C1c1cccc(F)c1 (stereo not given),x,-18,x,x,x,x
CC1=CC(C)C2COC(c3cccnc3)C1C2C (stereo not given),x,9,x,x,x,x
COc1cc(S(=O)(=O)N2CCC(O)(c3cccc(C(F)(F)F)c3)CC2)ccc1-n1cnnn1,3,9,-10,100*,-10,0.8
COc1ccc2nc3oc(C(=O)N4CCN(c5cccc(Cl)c5)CC4)cc3cc2c1,35*,7,0,15,-7,1.4
SMILES,PostGolgi ctrl,HePTP inh,PostGolgi yeast,Ecoli tolC,Ecoli WT expand,PLAP act
COC(=O)C1=C(C)N=c2s/c(=C/c3ccoc3)c(=O)n2C1c1ccccc1 (stereo not given),59*,-9,6,11,-12,1
Cc1c(Cl)ccc2c1NC(C(=O)O)C1CC=CC21 (stereo not given),x,103*,x,x,x,x
O=c1[nH]c(=O)n(-c2cccc(Cl)c2)c(O)c1C=NCc1ccc(F)cc1,x,-11,x,x,x,x
Cc1ccc(-c2nnc(SCC#CCOC(=O)c3cccs3)o2)cc1,36*,x,-11,x,-9,0.7
Cc1ccc(Sc2ccc(/C=N/O)cc2[N+](=O)[O-])cc1,31*,x,-3,x,-8,0.9
CCOC(=O)C1=C(O)/C(=C/c2ccc(O)cc2)SC1=Nc1cccc(Cl)c1,x,-10,x,x,x,x
O=S(=O)(c1cc(-c2nc3ccccc3s2)ccc1Cl)N1CCOCC1,5,x,22,x,-1,0.9
O=C(N/N=C/c1cc(Br)ccc1O)NC12CC3CC(CC(C3)C1)C2,x,-8,x,x,x,x
CC(NC(=O)Cc1cccs1)c1ccncc1 (stereo not given),0,3,0,-5,-6,1.3
CCOC(=O)c1c(NS(C)(=O)=O)sc2c1CCC(C)C2 (stereo not given),32*,1,-3,12,-6,1.7
CCCOc1cccc(C(=O)Nc2scc(-c3ccccc3)c2C(=O)OC(C)C)c1,x,10,x,x,x,x
O=C(c1ccc2c(=O)n(C3CCCC3)c(=S)[nH]c2c1)N1CCN(C2CCCCC2)CC1,9,-4,0,68*,4,1.4
COc1ccc2nc(NC(=O)C(NS(=O)(=O)c3cccs3)C(C)C)sc2c1 (stereo not given),2,14,-7,16,-9,2.2*
CC(=O)c1cccc(NC(=O)Nc2ccccc2C)c1,x,-15,x,x,x,x
COc1ccccc1C(=O)N(Cc1nc(-c2ccc(Cl)cc2)no1)C(C)C,32*,4,2,20,-1,1.5
CC(C)N(CCc1ccncc1)C(=O)Nc1ccc(Cl)c(Cl)c1,90*,3,91*,35,8,0.8
Cc1ccc(/C=C2\SC(=S)N(c3ccc(F)cc3)C2=O)cc1,x,7,x,x,x,x
CCCCc1nc(SCC(=O)Nc2ccc(S(N)(=O)=O)cc2)n[nH]1,14,-4,-5,-1,-1,2*
CC(C)c1ccc(N2C(=O)NC(=O)/C(=C/c3ccc(I)o3)C2=O)cc1,x,32,x,x,x,x
O=C(NCc1cccnc1)C1c2ccccc2C(=O)N1C1CCCCCCC1 (stereo not given),34*,-6,5,4,-4,1.1
CCCc1ccc(Oc2cn[nH]c2-c2ccc(O)c(C)c2O)cc1,92*,-3,80*,100*,12,2.2*
CCN(CC)c1ccc(/C=N/NC(=O)/C(=C\c2ccc3c(c2)OCO3)NC(=O)c2ccccc2)cc1,x,21,x,x,x,x
COc1cc(OC)cc(-n2nnnc2SCC(=O)N2CCCc3ccccc32)c1,8,9,-7,84*,-10,1.1
c1ccc2c(c1)ncn2CCCCOc1ccc2c(c1)CCC2,37*,x,4,x,21,1.7
Cc1cc(NC(=O)c2ccc(Cn3nc(C)c(Br)c3C)o2)no1,10,3,-5,6,0,0.9
CC1=CCC(CN(CCCN(C)C)CC2CC=C(C)CC2)CC1 (stereo not given),x,4,x,x,x,x
COC(=O)[C@H](CCSC)NC(=O)Nc1ccc(C)cc1C,5,1,4,-20,1,2.7*
CCOc1ccc(-c2cc(N)n(S(=O)(=O)c3ccc(OC)c(OC)c3)n2)cc1,5,x,-3,x,6,1

# Assay outcomes (PubChem BioAssay)
